# According to ChEMBL document CHEMBL1125201, “C-glycosidic analogues of lipid A and lipid X: synthesis and biological activities” (J Med Chem, 1991):
# Assays:
# Mus musculus = assay: Survival rate of the nonspecific resistance against Pseudomonas aeruginosa infection after intraperitoneal administration in ten mice; format: functional; design: unit: surviving mice (of 10)
# Outline: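 Compound (12.5 mg/kg, single dose) given ip to myelosuppressed mice on day -1, then iv infection with P. aeruginosa (Δ12) on day 0 at an LD35 inoculum; 10 mice per group; survival counted after 4-day observation; LPS (S. abortus equi) ip control group.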
# Pseudomonas aeruginosa = assay: Compound was evaluated for effective dose required for the nonspecific resistance against Pseudomonas aeruginosa after intraperitoneal administration; format: functional; conditions: ip
# Outline: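 Myelosuppressed mice got the compound ip on day -1 and were infected iv with P. aeruginosa (Δ12) on day 0 at an LD35 inoculum. Survival was scored over 4 days. ED50 was calculated by Probit analysis with confidence limits. Disaccharides were tested as lysine salts.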
# [1] = Compound was evaluated for lethal dose after intravenous administration; format: toxicity, organism-based; conditions: mouse, in vivo
# Outline: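 Mice (C57BL/6, groups of six) given serial dilutions of compound iv via tail vein in pyrogen-free saline, with galactosamine 400 mg/kg ip given at the same time to sensitize to endotoxin; lethal toxicity recorded as LD50.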
Compound,Survival rate (Mus musculus),ED50 (Pseudomonas aeruginosa),LD50 [1]
CCCCCCCCCCCCCC(=O)O[C@H](CCCCCCCCCCC)CC(=O)O[C@H]1[C@H](O)[C@H](CO)O[C@@H](CC(=O)O)[C@@H]1NC(=O)C[C@H](O)CCCCCCCCCCC,2,,
CCCCCCCCCCCCCC(=O)O[C@H](CCCCCCCCCCC)CC(=O)OC1C(O)C(CO)OC(OP(=O)(O)O)C1NC(=O)C[C@H](O)CCCCCCCCCCC (stereo not given in full),9,1.7 mg/kg,0.3 mg/kg
CCCCCCCCCCC[C@@H](O)CC(=O)NC1C(OP(=O)(O)O)OC(CO)C(O)C1OC(=O)C[C@H](O)CCCCCCCCCCC (stereo not given in full),0,,
CCCCCCCCCCC[C@@H](O)CC(=O)NC1C(CC(=O)O)OC(CO)C(OC(=O)C[C@H](O)CCCCCCCCCCC)C1OC(=O)C[C@H](O)CCCCCCCCCCC (stereo not given in full),10,1.1 mg/kg,1 mg/kg
CCCCCCCCCCC[C@@H](O)CC(=O)NC1C(CC(=O)O)OC(COC2OC(CO)C(O)C(OC(=O)C[C@H](O)CCCCCCCCCCC)C2NC(=O)C[C@H](O)CCCCCCCCCCC)C(O)C1OC(=O)C[C@H](O)CCCCCCCCCCC (stereo not given in full),10,1.5 mg/kg,~5.2 mg/kg
CCCCCCCCCCC[C@@H](O)CC(=O)NC1C(OCC2OC(OP(=O)(O)O)C(NC(=O)C[C@H](O)CCCCCCCCCCC)C(OC(=O)C[C@H](O)CCCCCCCCCCC)C2O)OC(CO)C(O)C1OC(=O)C[C@H](O)CCCCCCCCCCC (stereo not given in full),8,3.4 mg/kg,3.5 mg/kg
CCCCCCCCCCC[C@@H](O)CC(=O)NC1C(OCC2OC(CC(=O)O)C(NC(C)=O)C(OC(=O)C[C@H](O)CCCCCCCCCCC)C2O)OC(CO)C(O)C1OC(=O)C[C@H](O)CCCCCCCCCCC (stereo not given in full),7,,
CCCCCCCCCCC[C@@H](O)CC(=O)OC1C(O)C(CO)OC(CC(=O)O)[C@@H]1NC(C)=O (stereo not given in full),1,,
CCCCCCCCCCC[C@@H](O)CC(=O)NC1C(OP(=O)(O)O)OC(CO)C(OC(=O)C[C@H](O)CCCCCCCCCCC)C1OC(=O)C[C@H](O)CCCCCCCCCCC (stereo not given in full),10,1.1 mg/kg,0.8 mg/kg
CCCCCCCCCCC[C@@H](O)CC(=O)N[C@H]1C(CC(=O)O)OC(CO)C(O)C1OC(=O)C[C@H](O)CCCCCCCCCCC (stereo not given in full),4,,
CCCCCCCCCCC[C@@H](O)CC(=O)N[C@H]1C(CC(=O)O)OC(CO)C(O)C1O (stereo not given in full),0,,
CCCCCCCCCCCCCC(=O)O[C@H](CCCCCCCCCCC)CC(=O)O[C@H]1[C@H](O)[C@H](CO)O[C@H](CC(=O)O)[C@@H]1NC(=O)C[C@H](O)CCCCCCCCCCC (stereo in doubt; 13a),4,,
CCCCCCCCCCCCCC(=O)O[C@H](CCCCCCCCCCC)CC(=O)O[C@H]1[C@H](O)[C@H](CO)O[C@H](CC(=O)O)[C@@H]1NC(=O)C[C@H](O)CCCCCCCCCCC (stereo in doubt; 17b),9,1.8 mg/kg,0.2 mg/kg
